Data published in ChEMBL document CHEMBL1772942, “Synthesis and in vitro cytotoxic evaluation of N-alkylbromo and N-alkylphthalimido-isatins” (Bioorg Med Chem Lett, 2011).

Experiments:
[1] = test system: HCT-15; experiment: Cytotoxicity against human HCT15 cells assessed as cell growth inhibition at 100 uM after 48 hrs by sulforhodamine B assay; format: functional; settings: HCT-15, 48 h, read-out: GI
Procedure, shortened: (§1)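 Cell lines from NCI, grown in RPMI-1640 (2 mM glutamine, pH 7.4, 10% fetal calf serum, penicillin) at 37 °C, 5% CO2, 90% RH, viability >98% by trypan blue. 1×10^5 cells/ml seeded, grown 24 h, then compound added at 10 or 100 µM (DMSO stocks diluted in medium with gentamycin) for 48 h. TCA fixation, SRB staining, OD 540 nm; % growth inhibition versus untreated growth, blank-subtracted.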

[2] = test system: THP-1; experiment: Cytotoxicity against human THP1 cells assessed as cell growth inhibition at 100 uM after 48 hrs by sulforhodamine B assay; format: functional; settings: THP-1, 48 h, read-out: GI; procedure, shortened: as §1
[3] = test system: HCT-15; experiment: Cytotoxicity against human HCT15 cells after 48 hrs by sulforhodamine B assay; format: functional, cell-based; settings: HCT-15, 48 h
Procedure, shortened: (§2)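 Sulforhodamine B assay on NCI-sourced cells in RPMI-1640/10% FCS, seeded at 1×10^5 cells/ml and left 24 h, then serial dilutions of 2×10^-2 M DMSO stocks in gentamycin medium added for 48 h (37 °C, 5% CO2). Cells fixed with cold TCA, SRB dye dissolved in Tris pH 10.4, OD read at 540 nm. IC50 is the concentration inhibiting 50% of cell viability.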

[4] = test system: HEp-2; experiment: Cytotoxicity against human Hep2 cells assessed as cell growth inhibition at 100 uM after 48 hrs by sulforhodamine B assay; format: functional; settings: HEp-2, 48 h, read-out: GI; procedure, shortened: as §1
[5] = test system: HCT-15; experiment: Cytotoxicity against human HCT15 cells assessed as cell growth inhibition at 10 uM after 48 hrs by sulforhodamine B assay; format: functional; settings: HCT-15, 48 h, read-out: GI; procedure, shortened: as §1
[6] = test system: A549; experiment: Cytotoxicity against human A549 cells assessed as cell growth inhibition at 100 uM after 48 hrs by sulforhodamine B assay; format: functional; settings: A549, 48 h, read-out: GI; procedure, shortened: as §1
[7] = test system: THP-1; experiment: Cytotoxicity against human THP1 cells assessed as cell growth inhibition at 10 uM after 48 hrs by sulforhodamine B assay; format: functional; settings: THP-1, 48 h, read-out: GI; procedure, shortened: as §1
[8] = test system: COLO 205; experiment: Cytotoxicity against human COLO205 cells after 48 hrs by sulforhodamine B assay; format: functional, cell-based; settings: COLO 205, 48 h
[9] = test system: A549; experiment: Cytotoxicity against human A549 cells after 48 hrs by sulforhodamine B assay; format: functional, cell-based; settings: A549, 48 h; procedure, shortened: as §2
[10] = test system: PC-3; experiment: Cytotoxicity against human PC3 cells after 48 hrs by sulforhodamine B assay; format: functional, cell-based; settings: PC-3, 48 h
[11] = test system: A549; experiment: Cytotoxicity against human A549 cells assessed as cell growth inhibition at 10 uM after 48 hrs by sulforhodamine B assay; format: functional; settings: A549, 48 h, read-out: GI; procedure, shortened: as §1
[12] = test system: THP-1; experiment: Cytotoxicity against human THP1 cells after 48 hrs by sulforhodamine B assay; format: functional, cell-based; settings: THP-1, 48 h; procedure, shortened: as §2
[13] = test system: HeLa; experiment: Cytotoxicity against human HeLa cells after 48 hrs by sulforhodamine B assay; format: functional, cell-based
[14] = test system: HEp-2; experiment: Cytotoxicity against human Hep2 cells assessed as cell growth inhibition at 10 uM after 48 hrs by sulforhodamine B assay; format: functional; settings: HEp-2, 48 h, read-out: GI; procedure, shortened: as §1
[15] = test system: THP-1; experiment: Cytotoxicity against human THP1 cells assessed as cell growth inhibition at 1 uM after 48 hrs by sulforhodamine B assay; format: functional; settings: THP-1, 48 h, read-out: GI
[16] = test system: A549; experiment: Cytotoxicity against human A549 cells assessed as cell growth inhibition at 1 uM after 48 hrs by sulforhodamine B assay; format: functional; settings: A549, 48 h, read-out: GI
[17] = test system: HCT-15; experiment: Cytotoxicity against human HCT15 cells assessed as cell growth inhibition at 1 uM after 48 hrs by sulforhodamine B assay; format: functional; settings: HCT-15, 48 h, read-out: GI
Procedure, shortened: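 NCI-sourced cells in RPMI-1640 (2 mM glutamine, 10% FCS, penicillin), >98% trypan-blue viable, seeded at 1 × 10^5 cells/ml and grown 24 h (37 °C, 5% CO2). DMSO stocks diluted in medium with gentamycin; 48 h exposure. TCA fixation 1 h at 4 °C, 0.4% SRB stain 30 min, dye dissolved in Tris pH 10.4, OD 540 nm. Blank-subtracted; inhibition relative to untreated growth (100%).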

[18] = test system: HEp-2; experiment: Cytotoxicity against human Hep2 cells assessed as cell growth inhibition at 1 uM after 48 hrs by sulforhodamine B assay; format: functional; settings: HEp-2, 48 h, read-out: GI

SMILES	inhibition of growth at 100 µM [1]	inhibition of growth at 100 µM [2]	IC50 [3]	inhibition of growth at 100 µM [4]	inhibition of growth at 10 µM [5]	inhibition of growth at 100 µM [6]	inhibition of growth at 10 µM [7]	IC50 [8]	IC50 [9]	IC50 [10]	inhibition of growth at 10 µM [11]	IC50 [12]	IC50 [13]	inhibition of growth at 10 µM [14]	inhibition of growth at 1 µM [15]	inhibition of growth at 1 µM [16]	inhibition of growth at 1 µM [17]	inhibition of growth at 1 µM [18]
O=C1C(=O)N(CCCBr)c2ccccc21	93%	95%	13.8 µM	93%	59%	37%	80%	> 100 µM	> 100 µM	15.3 µM	0%	> 100 µM	7.77 µM	36%				
O=C1C(=O)N(CCCCBr)c2ccccc21	88%	90%	11.8 µM	68%	62%	49%	90%	54.2 µM	> 100 µM	10.9 µM	30%	12.4 µM	4.57 µM	33%				
O=C1C(=O)N(CCCCCBr)c2ccccc21	91%	91%	8.46 µM	81%	62%	40%	85%	> 100 µM	> 100 µM	11.5 µM	0%	42.3 µM	5.49 µM	40%				
O=C1C(=O)N(CCCCCCBr)c2ccccc21	95%	93%	12.4 µM	86%	67%	53%	94%	> 100 µM	> 100 µM	11.7 µM	0%	26.5 µM	12 µM	48%				
O=C1C(=O)N(CCN2C(=O)c3ccccc3C2=O)c2ccccc21	86%	96%		68%	3%	43%	9%				18%			10%				
O=C1C(=O)N(CCCN2C(=O)c3ccccc3C2=O)c2ccccc21	58%	96%		30%	1%	1%	8%				0%			11%				
O=C1C(=O)N(CCCCN2C(=O)c3ccccc3C2=O)c2ccccc21	89%	92%		73%	4%	36%	44%				0%			15%				
O=C1C(=O)N(CCCCCN2C(=O)c3ccccc3C2=O)c2ccccc21	97%	93%		85%	9%	36%	60%				4%			10%				
O=C1C(=O)N(CCCCCCN2C(=O)c3ccccc3C2=O)c2ccccc21	91%	95%	9.73 µM	90%	49%	14%	96%	> 100 µM	> 100 µM	12.8 µM	0%	> 100 µM	8.82 µM	39%				
O=C1C(=O)N(CCBr)c2ccccc21	89%	96%		71%	4%	44%	14%				38%			14%				
COc1cccc2c1C(=O)c1c(O)c3c(c(O)c1C2=O)C[C@@](O)(C(=O)CO)C[C@@H]3O[C@H]1C[C@H](N)[C@H](O)[C@H](C)O1 [DOXORUBICIN]															96%	55%		
O=c1[nH]cc(F)c(=O)[nH]1 [FLUOROURACIL]																	31%	
CO[C@@]12[C@H](COC(N)=O)C3=C(C(=O)C(C)=C(N)C3=O)N1C[C@@H]1N[C@@H]12 [MITOMYCIN]																		31%
